Measured values taken from ChEMBL document CHEMBL4725313, “Development of phenylthiourea derivatives as allosteric inhibitors of pyoverdine maturation enzyme PvdP tyrosinase” (Bioorg Med Chem Lett, 2020).
pIC50: −log10 of the molar value. Blank lines part the entries; values can stand above or below the molecule they belong to. Calls of active or inactive are those of the source. No cut-off for these calls is given here.

How the values were obtained:
[1] = molecular target: Mushroom tyrosinase (Agaricus bisporus, UniProt O42713+Q00024+C7FF04+C7FF05); assay: Inhibition of mushroom tyrosinase
[2] = Inhibition of Pseudomonas aeruginosa PvdP tyrosinase; settings: for pIC50: read-out: IC50
[3] = Selectivity ratio of IC50 for mushroom tyrosinase to IC50 for Pseudomonas aeruginosa PvdP tyrosinase
[4] = system: Pseudomonas aeruginosa; assay: Inhibition of Pseudomonas aeruginosa PvdP tyrosinase up to 100 uM relative to control; settings: dose microM <=100
[5] = system: Pseudomonas aeruginosa; assay: Non-competitive inhibition of Pseudomonas aeruginosa PvdP tyrosinase assessed as Vmax at 0.2 uM by Lineweaver-Burk double reciprocal plot analysis (reference value: 0.0155 1/min)
[6] = system: Pseudomonas aeruginosa; assay: Inhibition of Pseudomonas aeruginosa PvdP tyrosinase mutant at 1 uM
[7] = system: Pseudomonas aeruginosa; assay: Non-competitive inhibition of Pseudomonas aeruginosa PvdP tyrosinase assessed as Km at 0.2 uM by Lineweaver-Burk double reciprocal plot analysis (reference value: 1.136 mM)
[8] = system: Pseudomonas aeruginosa; assay: Non-competitive inhibition of Pseudomonas aeruginosa PvdP tyrosinase assessed as Vmax at 0.5 uM by Lineweaver-Burk double reciprocal plot analysis (reference value: 0.0155 1/min)
[9] = (§1) Inhibition of PvdP tyrosinase in Pseudomonas aeruginosa PAO1 assessed as reduction in pyoverdin production incubated for 24 hrs in low iron medium
Outline: (§2)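 P. aeruginosa PAO1 grown 24 h in low-iron medium with a serial dilution of compound (200 - 0.79 µM; final DMSO 1%). Vehicle 1% DMSO as negative control. After incubation, pyoverdine read at 405 nm and cell growth at 600 nm.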

[10] = system: Pseudomonas aeruginosa PAO1; assay: as §1; outline: as §2
[11] = system: Pseudomonas aeruginosa; assay: Non-competitive inhibition of Pseudomonas aeruginosa PvdP tyrosinase assessed as Km at 0.5 uM by Lineweaver-Burk double reciprocal plot analysis (reference value: 1.136 mM)

IC50 [1]: > 500 µM
pIC50 [2]: 5.12
SMILES: S=C(NCc1c(Cl)cccc1Cl)Nc1ccccc1
Ratio IC50 [3]: > 500

pIC50 [2]: 4.65
SMILES: Fc1ccc(CCNC(=S)Nc2ccccc2)cc1

inhibition [4]: < 50%
IC50 [2]: Not Active
SMILES: NC(=O)Nc1ccccc1 [PHENYLUREA]

pIC50 [2]: 4.63
SMILES: S=C(NCc1ccc(Br)cc1)Nc1ccccc1

IC50 [2]: Not Active
SMILES: C=CCNC(=S)Nc1ccccc1

pIC50 [2]: 4.71
SMILES: COc1ccc(CN=C(S)Nc2ccccc2)cc1

SMILES: S=C(NCc1ccc(Cl)cc1)Nc1ccccc1
Vmax [5]: 0.0126 min⁻¹
IC50 [1]: 328 µM
pIC50 [2]: 6.24
inhibition [6]: inactive
Km [7]: 1130 µM
Vmax [8]: 0.0111 min⁻¹
pIC50 [9]: 4.35
inhibition [10]: Dose-dependent effect
Km [11]: 1140 µM
Ratio IC50 [3]: > 500

pIC50 [2]: 4.87
SMILES: Fc1ccc(CNC(=S)Nc2ccccc2)cc1

IC50 [1]: > 500 µM
pIC50 [2]: 5.10
SMILES: S=C(NCc1ccccc1Cl)Nc1ccccc1
Ratio IC50 [3]: > 500

pIC50 [2]: 4.71
SMILES: S=C(NCc1ccccc1)Nc1ccccc1

pIC50 [2]: 4.84
SMILES: CN(C)c1ccc(NC(=S)NCc2ccc(Cl)cc2)cc1

IC50 [2]: Not Active
SMILES: CNC(=S)Nc1ccccc1

IC50 [2]: Not Active
SMILES: Fc1cccc(Cl)c1NC(=S)Nc1ccccc1

pIC50 [2]: 4.65
SMILES: Cc1ccc(NC(=S)NCc2ccc(Cl)cc2)cc1

SMILES: NC(=S)Nc1ccccc1 [PHENYLTHIOUREA]
pIC50 [2]: 3.76
